A selection: hits, their analogues and other compounds. The true share with any hit is near 2.5%.
MEKK2 WT-MEK5: raises or lowers MEK5 binding to wildtype human MEKK2 PB1 domain; Q9Y2U5; bead flow cytometry, Alexa488-MEK5 binding to MEKK2 WT; actives lie on both sides; binding response (% of control), % at 10 µM; hit rate 1.1% among 290,000; in the data active = binding response below about 67% or above about 130%
UCH37 inh: inhibitors of human deubiquitinating enzyme UCH37 | Q9Y5K5 | purified proteasome/UCH37, Ub-AMC cleavage fluorescence | inhibition, % (concentration not given with the values) | hit rate 0.33% among 330,000 | AID 588478;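 active = mean inhibition over replicate wells above about 20%, limit read from the data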;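 also: 0% = compound-free wells with enzyme and 100% = wells lacking proteasome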
Target sequence (Q9Y5K5 whole entry, looked up): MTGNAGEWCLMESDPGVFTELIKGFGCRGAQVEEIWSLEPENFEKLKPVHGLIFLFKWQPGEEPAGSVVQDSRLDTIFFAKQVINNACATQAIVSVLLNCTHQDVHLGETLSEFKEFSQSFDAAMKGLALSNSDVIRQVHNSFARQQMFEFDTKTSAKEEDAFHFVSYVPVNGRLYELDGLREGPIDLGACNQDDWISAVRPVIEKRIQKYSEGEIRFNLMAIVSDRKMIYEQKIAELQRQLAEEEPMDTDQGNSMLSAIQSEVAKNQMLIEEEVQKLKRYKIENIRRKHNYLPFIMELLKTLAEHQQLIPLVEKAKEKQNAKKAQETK
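Material: human UCH37 enzyme supplied as purified proteasome complex. Measure: % inhibition of Ub-AMC cleavage fluorescence. Medium: pH 7.4 Tris-HCl (50 mM) with ovalbumin, ATP-MgCl2, DTT. Times: 30 min preincubation with enzyme, 25 min cleavage at room temperature. Detection: AMC fluorescence intensity at 355/460 nm.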
MEKK2mut PB1 HTS: signal of MEK5 binding to mutant human MEKK2 PB1 domain; bead flow cytometry, Alexa488-MEK5 binding to MEKK2 mutant; percent response, % at 10 µM; hit rate 0.35% among 290,000; in the data active = percent response above about 24%, passing the limit was not always enough
MEKK3 PB1 HTS: MEKK3-MEK5 PB1 interaction, increase or decrease. hit rate 1.4% among 290,000. AID 1529. Q99759. binding response (% of control), % at 10 µM. bead-based flow cytometry, Alexa488-MEK5 binding to MEKK3; actives lie on both sides; 0 = blocked by unlabeled MEK5, 100 = vehicle;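 active = binding response more than 3 SD above or below the average of its plate-row segment, actives on both sides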;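 also: Alexa488 bead fluorescence after subtracting the streptavidin-only scavenger bead signal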
T cell HTS: T cell immune modulators affecting CD8 T cell-vesicle binding; 2C CD8+ T cell-vesicle binding, flow cytometry; hits give low values; response (vesicle binding), % at 7 µM; hit rate 0.068% among 330,000; AID 2052;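 active = response, share of CD8 T cells binding vesicles, and their 90th percentile fluorescence all below set limits, cut at about 80% in these data, passing the limit was not always enough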;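 also: values below 100% mean blocked vesicle binding to the CD8+ T cells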
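incubation = binding step 1.5 h, 37 °C, antibody labelling 20 min, ice | test system = 2C mouse CD8+ T cells | read-out basis = percent CD8+ FL2 mean versus row control | controls = Peptide-free naked vesicles (low) and QL9 vesicles with 0.7% DMSO vehicle (high) | detection = flow cytometry of vesicle-bound cells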
Rce1 inh: inhibitors of yeast Ras-converting enzyme. Q03530. yeast membranes, quenched prenylated peptide cleavage fluorescence. calls only. hit rate 0.27% among 290,000;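 active = fall in fluorescence gain of 50% or more versus controls, with final raw signal at or below 3038400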;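 also: plate controls were neutral control wells for no effect and wells lacking membranes for full effect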
* = called active by the depositor; i = inactive; . = no result given; + = active, no number; [ ] = dose if it differs, or a comment.

SMILES	MEKK2 WT-MEK5	UCH37 inh	MEKK2mut PB1 HTS	MEKK3 PB1 HTS	T cell HTS	Rce1 inh
COc1cc2c(cc1OC)C(CCc1ccccc1)=NCC2	97	.	-2	98	99	+
CC(=NO)C(=O)NCCN(C)C	.	4	.	.	.	.
Cc1ccc(S(=O)(=O)N2CCN(C3CCC(c4ccccc4)CC3)CC2)cc1 (stereo not drawn)	.	3	.	.	288	i
O=C(O)CCCC[C@@H]1SC[C@@H]2NC(=O)N[C@@H]21	93	6	1	101	266	+
O=C(Nc1ccccc1Cl)ON=Cc1ccc(F)cc1	.	3	.	.	.	.
C=CCn1c(N2CCCCCC2)nc2c1c(=O)n(C)c(=O)n2C	76	0	-35	106	299	+
CCOC(=O)N1CCN(S(=O)(=O)c2ccc(C(=O)Nc3sc4c(c3C(N)=O)CCN(CC)C4)cc2)CC1	99	1	-2	96	483	i
N#CC(C#N)=C1NC(N)=C(C#N)C(c2ccccc2)=C1C#N	100	.	-3	98	229	+
O=C(Nc1nccs1)c1cccc(N2C(=O)C3C4C=CC(C4)C3C2=O)c1 (stereo not drawn)	95	29*	-1	97	236	i
O=C(COC(=O)c1n[nH]c(=O)c2ccccc12)c1ccccc1	99	3	0	97	144	i
CC(=NNC(N)=S)c1ccc(Cl)s1	.	8	.	.	.	.
CN1C(=O)/C(=C2/C=Cc3ccccc3N2CCCS(=O)(=O)O)SC1=S	78	24*	-8	80	334	i
O=C(CN1C(=O)c2cccnc2Oc2ccc(Cl)cc21)Nc1ccccc1F	10*	1	10	101	466	i
Cc1cccc(NN=Cc2ccc(C)s2)c1	.	5	.	.	.	.
COc1ccccc1N1CCN(C(=O)c2cccc(C(=O)N3CCN(c4ccccc4OC)CC3)c2)CC1	104	.	3	105	289	.
Cc1ccc(-n2c(=O)c3cc4c(=O)n(-c5ccc(C)c(C)c5)c(=O)c4c(C(=O)c4ccc(C(=O)O)cc4)c3c2=O)cc1C	29*[inhibitor]	7	-12	48*[inhibitor]	92	i
CC(C)C(=O)NC(NC(=O)C(C)C)c1ccc([N+](=O)[O-])cc1	-1.0*	1	3	100	265	i
CCCCNC(=O)c1cc2c(=O)n3cccc(C)c3nc2n(Cc2ccccc2)c1=N	96	i	-1	97	165	+
COc1ccc(C2=NCCc3cc(OC)c(OC)cc32)cc1OC	87	0	-4	85	i	i
C=CCN1C=C2C(=O)C(C)(OC(=O)CCC(=O)OC)C(=O)C(Br)=C2C=C1c1ccc(OC)cc1 (stereo not drawn)	-3.0*	3	-1	80	379	i
O=C(NN=Cc1coc2ccc(Cl)cc2c1=O)c1ccncc1	.	-46	.	.	.	.
COCc1c(C(=O)NN=Cc2cccc3ccccc23)nnn1-c1nonc1N	.	-69	.	.	.	.
CC(=NNC(=O)C1(C)CC1(Br)Br)c1ccc(NC(=O)C2CCC2)cc1 (stereo not drawn)	.	6	.	.	.	.
O=C(NN=Cc1cccc(F)c1)c1cc(-c2ccco2)nc2ccccc12	.	-37	.	.	.	.
C=C(C)CNC(=S)NN=CC1=CCC2CC1C2(C)C (stereo not drawn)	.	4	.	.	.	.
SMILES	MEKK2 WT-MEK5	UCH37 inh	MEKK2mut PB1 HTS	MEKK3 PB1 HTS	T cell HTS	Rce1 inh
Cc1ccccc1NC(=S)C1=C(O)c2sccc2N(C)S1(=O)=O	104	23*	2	100	641	i
O=C(CSc1n[nH]c(=O)[nH]c1=O)NN=C/C=C/c1ccccc1	.	6	.	.	.	.
Cc1ccc(-c2cc(-c3ccccc3)c(C#N)c(Br)n2)cc1	101	-93	-1	100	283	+
O=C(Nc1ccc(OC(F)F)c(Cl)c1)C(c1ccccc1)c1ccccc1	134	-1	4	147*	187	i
N=C1/C(=C/c2ccc(-c3cccc(C(=O)O)c3)o2)C(=O)N=C2SC(CC(=O)N3CCOCC3)=NN12	101	24*	3	99	408	i
O=C(NN=Cc1cccc([N+](=O)[O-])c1O)C1COc2ccccc2O1 (stereo not drawn)	.	16	.	.	.	.
CN(C(=O)C12CC3CC(CC(C3)C1)C2)C1(C)CCS(=O)(=O)C1 (stereo not drawn)	108	30*	3	108	219	i

Screens deposited in PubChem by several laboratories.
